One data set deals with Caco-2. Description: MTT viability test, Caco-2 colon cancer cells. The format is cell-based. Particulars: Caco-2, MTT. Background: Tetrazolium dyes change colour on reduction, which living cells bring about.
Data set [1] is described as follows: MTT cytotoxicity, HEK-293 control cells. The format is cell-based. Particulars: Caco-2. The method in brief: (§1)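 Cells are grown in RPMI-1640 with 10% FBS, seeded at 1 × 10^4 per well, and synchronized for 24 h. Medium is replaced with peptide (0–200 μg/mL) in the same medium for 2 h at 37 °C. MTT (5 mg/mL solution) is added for 4 h at 37 °C, and formazan is dissolved in DMSO for 30 min at 37 °C. Absorbance is read at 570 nm.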

The next data set deals with HEK-293. The data set can be described thus: MTT cytotoxicity, HEK-293 control cells. In kind it is cell-based. Particulars: for CC50 HEK-293: MTT, peptide 0-200 μg/mL, 2 h, 37 °C, n = 3; for Selectivity Index HEK-293/HT-29: SI = CC50/IC50. The method in brief: as §1
Data set [2] in a line: MTT cytotoxicity, Vero control cells. The format is cell-based. Conditions: Caco-2. The method in brief:
as §1

In the next data set the test system is Vero cells. Description: MTT cytotoxicity, Vero control cells. Conditions: for CC50 Vero: MTT, peptide 0-200 μg/mL, 2 h, 37 °C, n = 3; for Selectivity Index Vero/HT-29: SI = CC50/IC50. In kind it is cell-based. The method in brief:
as §1

The subject of another data set is human fibroblasts. The data set can be described thus: MTT cytotoxicity, fibroblasts control cells. In kind it is cell-based. Conditions: for CC50 fibroblasts: MTT, peptide 0-200 μg/mL, 2 h, 37 °C, n = 3; for Selectivity Index fibroblasts/HT-29: SI = CC50/IC50.
Another data set can be described thus: Hemolytic activity. The format is cell-based, human. Conditions: Caco-2. The method in brief:
(§2)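 Erythrocytes from healthy O+ donors (EDTA blood) are spun at 500 rpm and washed 3× in 0.9% saline. Peptide (final 200 to 6.2 μg mL−1) is mixed 1:1 with 2% hematocrit suspension for 2 h at 37 °C, then spun 2500 rpm for 5 min. Supernatant A450 is read. Positive controls are distilled water and Tween 20; the negative is 0.9% saline. The readout is the concentration causing 10% hemolysis.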

The next data set deals with erythrocytes. The data set can be described thus: Hemolytic activity. In kind it is cell-based, human. Particulars: SI = hemolysis10%/IC50. The method in brief: as §2
A short description of data set [3]: MTT cytotoxicity, fibroblasts control cells. The format is cell-based, human. Conditions: Caco-2.
The subject of data set [4] is Galleria mellonella. Description: Galleria mellonella toxicity test. The format is in vivo. Particulars: 20-100 mg/Kg, 10 days, Kaplan-Meyer, n = 2.
The test system of a further data set is Du-145. The data set can be described thus: MTT viability test, Du-145 prostate cancer cells. In kind it is cell-based. Particulars: for IC50 Du-145: peptide 0-200 μg/mL during 2 h, mean ± SE n = 3; for IC50: read-out: IC50 Du-145, peptide 0-200 μg/mL during 2 h, mean ± SE n = 3. The method, boiled down:
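Du-145 cells are seeded at 1 × 10^4 per well and synchronized for 24 h. They are exposed to peptide (0–200 μg/mL) in medium for 2 h at 37 °C. MTT (5 mg/mL solution) is added for 4 h at 37 °C, DMSO solubilization runs 30 min at 37 °C, and A570 is read. Data are mean ± SE, n = 3.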

The test system of data set [5] is Galleria mellonella. Particulars: at 33 mg/kg; cited from earlier work.

≈ marks a conversion by molar mass, not a printed value. Where “and” joins values, the source holds several entries; their conditions need not be identical. Equal entries are not always repeated. Where a SMILES comes first, the peptide text is derived from it. Where no end group is shown, it is not given here. [ ]: non-standard residue; d: D form. Orn = NCCC[C@H](N)C(=O)O; Ahx = NCCCCCC(=O)O

As to `N=C(N)NCCC[C@H](NC(=O)[C@H](Cc1c[nH]c2ccccc12)NC(=O)[C@H](CCC(N)=O)NC(=O)[C@H](Cc1c[nH]c2ccccc12)NC(=O)[C@H](CCCNC(=N)N)NC(=O)[C@H](Cc1c[nH]c2ccccc12)NC(=O)[C@H](CCC(N)=O)NC(=O)[C@H](Cc1c[nH]c2ccccc12)NC(=O)[C@H](CCCNC(=N)N)NC(=O)CCCCCN)C(N)=O` [Ahx-[Pal]] (H-[Ahx]RWQWRWQWR-NH2), in the data set on Caco-2, the “decrease of IC50 in Caco-2 cells compared to the parent peptide RWQWRWQWR” value is recorded as “approx. 50%”. Moreover, in data set [1], the selectivity ratio turned out to be 2.2. In the data set on HEK-293, the “CC50 HEK-293” value is 86 μM and 132 μg/mL; the “Selectivity Index HEK-293/HT-29” value amounted to 0.7. Further, in [2], the selectivity ratio stood at 1. In the data set with Vero cells, the “CC50 Vero” value is 40 μM and 64 μg/mL; the “Selectivity Index Vero/HT-29” value was 0.3. Also, in the data set with human fibroblasts, the CC50 fibroblasts is 98 μM and 157 μg/mL; the “Selectivity Index fibroblasts/HT-29” value stood at 0.8. The selectivity ratio in “Hemolytic activity” was above 3.1. In the data set on erythrocytes, the “Selectivity Index erythrocytes/HT-29” value is on record as above 1.1.
`N=C(N)NCCC[C@H](NC(=O)[C@H](Cc1c[nH]c2ccccc12)NC(=O)[C@H](CCC(N)=O)NC(=O)[C@H](Cc1c[nH]c2ccccc12)NC(=O)[C@@H](N)CCCNC(=N)N)C(=O)N[C@@H](Cc1c[nH]c2ccccc12)C(=O)N[C@@H](CCC(N)=O)C(=O)N[C@@H](Cc1c[nH]c2ccccc12)C(=O)N[C@@H](CCCN)C(N)=O` [^9[Orn] [Pal]] (H-RWQWRWQW[Orn]-NH2): in the data set on Caco-2, the “decrease of IC50 in Caco-2 cells compared to the parent peptide RWQWRWQWR” value is given as “approx. 50%” and the “fold increase in potency against Caco-2 versus parent peptide” value amounted to 2 fold. Besides, the selectivity ratio in [1] came to 1.3. In the data set on HEK-293, the “CC50 HEK-293” value was 51 μM and 74 μg/mL; the “Selectivity Index HEK-293/HT-29” value was 0.5. For the same molecule, the selectivity ratio in data set [2] is 1.2. Besides, in the data set with Vero cells, the “CC50 Vero” value was 46 μM and 67 μg/mL; the “Selectivity Index Vero/HT-29” value is on record as 0.4. The selectivity ratio in data set [3] came to 1.4. Moreover, in the data set with human fibroblasts, the CC50 fibroblasts was 55 μM and 79 μg/mL; the “Selectivity Index fibroblasts/HT-29” value worked out at 0.5. The selectivity ratio in “Hemolytic activity” was above 3.4. Besides, the “Selectivity Index erythrocytes/HT-29” value in the data set with erythrocytes is above 1.3. The “toxicity” value in the data set with Galleria mellonella [4] is reported as “did not show any significant toxicity”. Besides, in the data set with Du-145, the “IC50 Du-145” value turned out to be 89 µg/mL (≈ 61.6 µM) and the IC50 came out at 62 µM.
Consider `N.N.[Cl][Pt][Cl]` [cisplatin], for which, in the data set with Galleria mellonella [5], the “mortality in Galleria (previous study)” value was 60%.
For RWQWRWQWR-NH2 [[Pal]], the selectivity ratio in [1] was 0.8. Further, in the data set on HEK-293, the “CC50 HEK-293” value is 68 μM and 101 μg/mL; the “Selectivity Index HEK-293/HT-29” value is recorded as 0.7. For the same molecule, in data set [2], the selectivity ratio was 0.2. For the same molecule, the “CC50 Vero” value in the data set with Vero cells was 21 μM and 31 μg/mL. In addition, the CC50 fibroblasts in the data set with human fibroblasts is > 134 μM and > 200 μg/mL. Besides, the selectivity ratio in “Hemolytic activity” is 1.6. For the same molecule, the “Selectivity Index erythrocytes/HT-29” value in the data set on erythrocytes turned out to be 1.3. Moreover, in the data set with Du-145, the “IC50 Du-145” value stood at 60 µg/mL and the IC50 came out at 40 µM.

Source of the values: publication PMC10586019 (ACS Omega, 2023).
